From PubChem BioAssay come the findings set out here.

In general, viability refers to a read-out of living cells in per cent, often relative to untreated cells. As usually defined, the inhibition is the change of the read-out against control, counted positive when it falls.

Activity calls are given as the source filed them.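 Rule for the calls, unless noted: active = Her2 level under about 52% in both replicate screens, with viability over 70% of control (limit read from the data); inconclusive = Her2 under the limit in one screen only, or viability under 70%; inactive = Her2 level above the set limit.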

Assay [1] can be described thus: Her2 expression decrease, cell viability multiplex – SKBR3 breast tumor cells, AlphaScreen, ATP viability, primary screen (AID 461).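 For Her2 level: lower value means less Her2 protein in the cells.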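 For viability: percent of carrier control wells set as 100% viability.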 Particulars: SKBR3 Her2 protein level, 18-24 h, measured here: SKBR3 viability, ATP luminescence, at 10 µM. (In general: Bead proximity is the source of the signal in Alpha formats.)
In assay [2] the target is Receptor tyrosine-protein kinase erbB-2 (Homo sapiens) (UniProt P04626). The assay is described as above. Conditions: 18-24 h, at 10 µM, stronger effect = lower value.
Assay [3] is described as follows: reduced viability of SK-BR-3 breast cancer cells – cell-based, 24 h, human, pilot screen (AID 572;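 active = viability at or below 10% of carrier control in both of two separate runs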;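 note: compound exposure lasted between 18 and 24 h rather than exactly 24 h; 100% = carrier-treated control wells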). Conditions: SK-BR-3 viability, CellTiter-Glo luminescence, at 10 µM, stronger effect = lower value. A general note: ATP-based viability assays read luminescence as a measure of living cells.
Assay [4] is described as follows: HUVEC growth inhibition – cell-based, human, primary screen (AID 575;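 active = viability at or below 30% in both replicate assays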;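 note: 100% = median of untreated cell wells with 0.1% DMSO on each plate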). Particulars: HUVEC proliferation, CellTiter-Glo luminescence, 72 h; at 10 µM; stronger effect = lower value. A digest of the protocol:
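system = HUVEC primary cells | amount = 1250 cells/well | buffer or medium = supplemented EBM, 2% fetal bovine serum | dosing = single-point 10 µM, DMSO 0.1% final | times = 72 h compound incubation | detection = CTG luminescence | read-out = % viability relative to median vehicle-well signal on each plate | control set = vehicle and MePR control wells | format = collagen-coated 384-well format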

Assay [5] is described as follows: H69AR cell proliferation blockers – human, duplicate replicates, primary screen (AID 580;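 active = viability at or under a set limit in both replicates, limit being median viability minus 3 SD, cut at about 48% in these data, passing the limit was not always enough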;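 note: 100% = mean luminescence of untreated wells and 0% = no signal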). Conditions: H69AR lung tumor cells viability, ATP luminescence, 72 h; at 10 µM; stronger effect = lower value.
A short description of assay [6]: MRP1 drug-resistance reversers in H69AR cells – cell-based, doxorubicin co-treatment, pilot screen (AID 601;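 active = viability loss from added drug above about 55%, and viability with drug at most 40%, in both replicates, limit read from the data, passing the limit was not always enough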). Particulars: CellTiter-Glo, 72 h, at 10 µM; for differential viability (reversal): stronger effect = higher value.
A short description of assay [7]: yeast transport mutant growth inhibition pilot in 384-well plates, post-Golgi transport modulator project (AID 636; in the data active = inhibition above about 31%). Particulars: absorbance 615 nm, about 18 h, stronger effect = higher value.
Assay [8] can be described thus: growth suppression of yeast trafficking mutant, preliminary HTS, modulators of trafficking downstream of Golgi apparatus project, 1536-format plate, OD 615 nm (AID 637; in the data active = inhibition above about 30%). Conditions: yeast transport mutant growth, absorbance 615 nm, 18 h; stronger effect = higher value.
[9] abbreviates: H69AR cells + 2 uM doxorubicin, measured here: viability with 2 uM doxorubicin, stronger effect = lower value.
Where [10] appears, read: H69AR cells, compound alone cytotoxicity.

Sequence of Receptor tyrosine-protein kinase erbB-2 (Homo sapiens) (P04626 whole entry, looked up): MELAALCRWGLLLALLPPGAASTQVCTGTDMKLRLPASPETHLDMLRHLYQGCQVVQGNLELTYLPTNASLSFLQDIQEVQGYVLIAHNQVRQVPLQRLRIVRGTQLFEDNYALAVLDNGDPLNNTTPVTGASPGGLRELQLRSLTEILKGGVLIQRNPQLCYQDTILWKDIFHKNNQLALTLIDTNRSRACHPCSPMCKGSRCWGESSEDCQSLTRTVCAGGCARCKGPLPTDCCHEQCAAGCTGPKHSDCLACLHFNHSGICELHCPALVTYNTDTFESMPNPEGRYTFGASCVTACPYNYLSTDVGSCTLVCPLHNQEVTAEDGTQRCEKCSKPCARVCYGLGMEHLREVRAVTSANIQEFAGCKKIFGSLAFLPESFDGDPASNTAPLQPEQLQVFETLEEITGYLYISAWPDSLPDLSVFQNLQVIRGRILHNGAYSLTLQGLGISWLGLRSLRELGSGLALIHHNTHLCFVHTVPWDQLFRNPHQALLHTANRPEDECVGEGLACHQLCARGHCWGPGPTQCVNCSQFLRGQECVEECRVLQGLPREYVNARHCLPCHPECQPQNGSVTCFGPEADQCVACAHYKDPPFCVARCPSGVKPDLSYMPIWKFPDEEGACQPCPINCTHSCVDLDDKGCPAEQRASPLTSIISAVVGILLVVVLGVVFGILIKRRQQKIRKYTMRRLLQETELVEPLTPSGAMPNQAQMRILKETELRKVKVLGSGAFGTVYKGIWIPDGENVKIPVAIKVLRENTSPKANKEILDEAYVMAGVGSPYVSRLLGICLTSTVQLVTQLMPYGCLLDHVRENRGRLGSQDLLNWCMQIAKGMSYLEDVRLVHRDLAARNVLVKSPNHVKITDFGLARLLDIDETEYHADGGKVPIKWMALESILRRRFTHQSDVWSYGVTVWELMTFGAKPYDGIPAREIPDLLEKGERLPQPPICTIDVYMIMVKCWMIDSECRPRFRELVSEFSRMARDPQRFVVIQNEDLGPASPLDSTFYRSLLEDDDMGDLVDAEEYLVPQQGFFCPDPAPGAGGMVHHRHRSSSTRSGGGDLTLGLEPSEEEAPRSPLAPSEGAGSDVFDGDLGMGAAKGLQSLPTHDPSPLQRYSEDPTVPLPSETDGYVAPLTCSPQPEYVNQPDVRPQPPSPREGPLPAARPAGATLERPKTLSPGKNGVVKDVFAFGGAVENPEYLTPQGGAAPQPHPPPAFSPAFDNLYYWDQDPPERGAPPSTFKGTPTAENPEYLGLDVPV

For the compound `CCOC(=O)C1=C(C)NC2=C(C(=O)CC(C)(C)C2)C1c1ccc(N(C)C)cc1` (stereo not given), the viability in assay [1] is 93%; in assay [3], 93% (inactive); in assay [4] it was 87% (inactive); in assay [5], 94.3% (inactive); in assay [6] (setting [9]), 96.6%; in assay [6] (setting [10]), 94.3%. In assay [2], the Her2 level is 116% (inactive). Further, the differential viability (reversal) in assay [6] (H69AR cells + 2 uM doxorubicin) is -2.37% (inactive). Moreover, the inhibition is 1.3% (inactive) in assay [7] and -5.9% (inactive) in assay [8].

As for `O=C(CCS(=O)(=O)c1cccc2nonc12)Nc1cccc2c1CCCC2`, the viability in assay [1] is 94.5%; in assay [3] it was 94.5% (inactive); in assay [4], 103% (inactive); in assay [5], 95.5% (inactive); in assay [6] (setting [9]) it was 83.5%; in assay [6] (setting [10]) it was 95.5%. For the same compound, the Her2 level in assay [2] was 114% (inactive). The differential viability (reversal) in assay [6] (H69AR cells + 2 uM doxorubicin) is 12% (inactive). The inhibition in assay [7] is -6.44% (inactive); in assay [8], -3.65% (inactive).

With `O=C(OCc1cc2ccccc2[nH]c1=O)c1ccncc1`, the viability is 90.5% in assay [1]; 90.5% (inactive) in assay [3]; 76.4% (inactive) in assay [4]; 79.2% (inactive) in assay [5]; 89.7% in assay [6] (setting [9]); 79.2% in assay [6] (setting [10]). For the same compound, the Her2 level in assay [2] is 89% (inactive). Moreover, in assay [6] (H69AR cells + 2 uM doxorubicin), the differential viability (reversal) was -10.5% (inactive). Further, the inhibition in assay [7] was -4.34% (inactive); in assay [8], -2.74% (inactive).

On to `COc1cc(C2=NOC(C(=O)NCc3ccc(F)cc3)C2)cc(OC)c1OC` (stereo not given), for which the viability in assay [1] was 84%; in assay [3], 84% (inactive); in assay [4], 39.9% (inactive); in assay [5], 31.6% (active); in assay [6] (setting [9]), 83.9%; in assay [6] (setting [10]), 31.6%. Further, in assay [2], the Her2 level was 74.5% (inactive). Also, in assay [6] (H69AR cells + 2 uM doxorubicin), the differential viability (reversal) was -52.3% (inactive). The inhibition in assay [7] is -4.74% (inactive); in assay [8], -1.43% (inactive).

With `CCOC(=O)N1CCN(S(=O)(=O)c2ccc(F)c(C(=O)Nc3cc(C)cc(C)c3)c2)CC1`, the viability in assay [1] is 76%; in assay [3] it was 76% (inactive); in assay [4], 78.6% (inactive); in assay [5] it was 83.3% (inactive); in assay [6] (setting [9]) it was 81.9%; in assay [6] (setting [10]), 83.3%. Further, the Her2 level in assay [2] is 112% (inactive). Further, the differential viability (reversal) in assay [6] (H69AR cells + 2 uM doxorubicin) was 1.41% (inactive). In addition, the inhibition in assay [7] is -2.11% (inactive); in assay [8] it was -11.8% (inactive).

For the compound `Cc1ccc(S(=O)(=O)N2CCCC(C(=O)NC3=NCCS3)C2)cc1` (stereo not given), the viability in assay [1] was 97.5%; in assay [3], 97.5% (inactive); in assay [4] it was 83% (inactive); in assay [5] it was 91.8% (inactive); in assay [6] (setting [9]), 85.4%; in assay [6] (setting [10]) it was 91.8%. In assay [2], the Her2 level was 78.5% (inactive). The differential viability (reversal) in assay [6] (H69AR cells + 2 uM doxorubicin) was 6.39% (inactive). In addition, the inhibition is -6.67% (inactive) in assay [7] and 2.62% (inactive) in assay [8].

`CCOC(=O)N1CCC(O)(c2cc(C)c(C)cc2C)CC1`: the viability in assay [1] was 102%; in assay [3] it was 102% (inactive); in assay [4] it was 109% (inactive); in assay [5], 99.4% (inactive); in assay [6] (setting [9]) it was 90.2%; in assay [6] (setting [10]) it was 99.4%. Also, in assay [2], the Her2 level is 95.5% (inactive). Besides, in assay [6] (H69AR cells + 2 uM doxorubicin), the differential viability (reversal) was 9.24% (inactive). For the same compound, the inhibition is -4.19% (inactive) in assay [7] and -5% (inactive) in assay [8].

Take `Cc1cc(OCC(O)CN2CCN(CCO)CC2)ccc1C(C)C` (stereo not given): the viability in assay [1] was 86.5%; in assay [3] it was 86.5% (inactive); in assay [4] it was 101% (inactive); in assay [5], 95.3% (inactive); in assay [6] (setting [9]), 84.8%; in assay [6] (setting [10]), 95.3%. Moreover, in assay [2], the Her2 level was 96% (inactive). For the same compound, in assay [6] (H69AR cells + 2 uM doxorubicin), the differential viability (reversal) was 10.5% (inactive). Also, the inhibition in assay [7] was -2.21% (inactive); in assay [8] it was -1.67% (inactive).

For `Cc1nn(-c2ccccc2)c(C)c1C(=O)OCC(=O)c1c(N)n(CC(C)C)c(=O)n(C)c1=O`, the viability in assay [1] was 104%; in assay [3] it was 104% (inactive); in assay [4], 64.3% (inactive); in assay [5], 77.8% (inactive); in assay [6] (setting [9]), 102%; in assay [6] (setting [10]) it was 77.8%. The Her2 level in assay [2] was 74% (inactive). Also, the differential viability (reversal) in assay [6] (H69AR cells + 2 uM doxorubicin) is -24.7% (inactive). For the same compound, the values for the inhibition in assay [7] and in assay [8] were -8.4% (inactive) and 4.75% (inactive), respectively.

On to `CC(C)(C)NC(=O)NC(=O)COc1ccccc1C#N`, for which the viability was 104% in assay [1]; 104% (inactive) in assay [3]; 108% (inactive) in assay [4]; 106% (inactive) in assay [5]; 80.7% in assay [6] (setting [9]); 106% in assay [6] (setting [10]). Besides, the Her2 level in assay [2] was 90.5% (inactive). Also, the differential viability (reversal) in assay [6] (H69AR cells + 2 uM doxorubicin) is 25.7% (inactive). Further, the inhibition in assay [7] is -6.49% (inactive); in assay [8], -2.38% (inactive).

For `CCOc1ccc(OCc2cccc(C(=O)O)c2)cc1`, the viability in assay [1] was 108%; in assay [3], 108% (inactive); in assay [4] it was 77.6% (inactive); in assay [5] it was 89.6% (inactive); in assay [6] (setting [9]), 79.1%; in assay [6] (setting [10]) it was 89.6%. The Her2 level in assay [2] is 106% (inactive). For the same compound, in assay [6] (H69AR cells + 2 uM doxorubicin), the differential viability (reversal) was 10.5% (inactive). Also, the inhibition is -1.6% (inactive) in assay [7] and -3.87% (inactive) in assay [8].

Take `O=C(Cn1cnc2ccccc2c1=O)NCCC(=O)N1CCN(c2ccccc2)CC1`: the viability was 90.5% in assay [1]; 90.5% (inactive) in assay [3]; 99.6% (inactive) in assay [4]; 92% (inactive) in assay [5]; 83.5% in assay [6] (setting [9]); 92% in assay [6] (setting [10]). For the same compound, the Her2 level in assay [2] is 83.5% (inactive). The differential viability (reversal) in assay [6] (H69AR cells + 2 uM doxorubicin) was 8.53% (inactive). Further, the inhibition was -3.25% (inactive) in assay [7] and -0.98% (inactive) in assay [8].

`O=C(CCC(=O)N1CCc2ccccc2C1)N1CCN(S(=O)(=O)c2ccccc2)CC1`: the viability was 82% in assay [1]; 82% (inactive) in assay [3]; 84.4% (inactive) in assay [4]; 90.6% (inactive) in assay [5]; 91.2% in assay [6] (setting [9]); 90.6% in assay [6] (setting [10]). For the same compound, in assay [2], the Her2 level is 116% (inactive). Further, the differential viability (reversal) in assay [6] (H69AR cells + 2 uM doxorubicin) is -0.59% (inactive). For the same compound, the inhibition in assay [7] was 4.81% (inactive); in assay [8], 12.9% (inactive).

For `Cc1nc2ccc(S(=O)(=O)NCC(=O)O)cc2s1`, the viability is 102% in assay [1]; 102% (inactive) in assay [3]; 110% (inactive) in assay [4]; 107% (inactive) in assay [5]; 101% in assay [6] (setting [9]); 107% in assay [6] (setting [10]). For the same compound, the Her2 level in assay [2] was 100% (inactive). Besides, the differential viability (reversal) in assay [6] (H69AR cells + 2 uM doxorubicin) was 5.9% (inactive). Besides, the inhibition in assay [7] is -1.84% (inactive); in assay [8], -6.19% (inactive).

Regarding `COc1cccc(C2C(C(=O)c3cc4ccccc4o3)=C(O)C(=O)N2CCN(C)C)c1OC` (stereo not given), the viability is 104% in assay [1]; 104% (inactive) in assay [3]; 96.8% (inactive) in assay [4]; 100% (inactive) in assay [5]; 95.4% in assay [6] (setting [9]); 100% in assay [6] (setting [10]). Moreover, in assay [2], the Her2 level was 94.5% (inactive). Further, in assay [6] (H69AR cells + 2 uM doxorubicin), the differential viability (reversal) was 4.93% (inactive). Further, the inhibition in assay [7] is -3.87% (inactive); in assay [8], 11.3% (inactive).
